Experimental data from publication PMC11720871 (Results in chemistry, 2024).
Read-outs that look alike come from different tables or passages of the source.

Columns and labels:
MDA-MB-231 VIM RFP cells [1] = experiment: CCK-8 viability assay, cancer cells; format: cell-based, human; details: read-out: IC50 Cancer MDA-MB-231 VIM RFP
Procedure, shortened: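 MDA-MB-231 VIM RFP cells were grown in EMEM with 10% FBS, 0.01 mg ml−1 insulin, 10 μg ml−1 blasticidin S and 1% pen/strep at 37 °C, 5% CO2. Cells were seeded at 1.5 × 10^4 cells/well and exposed to 0–100 μM test compound, alone or with a fixed 50 μM BBC, for 24, 48 or 72 h. WST-8 (CCK-8) absorbance was read at 450 nm, and IC50 was taken from concentration–viability curves.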

MCF-10A cells = experiment: CCK-8 viability assay, non-cancer cells; format: cell-based, human; details: read-out: IC50 Non-cancer MCF-10A
MDA-MB-231 VIM RFP cells [2] = experiment: Cell cycle analysis by flow cytometry; format: cell-based, human; details: complex 20 μM and/or BBC 50 μM, 24 h
Procedure, shortened: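 Cells were plated at 1 × 10^6 cells/mL in 6-well plates and treated 24 h with 20 μM complex and/or 50 μM BBC. They were washed in PBS, fixed in ice-cold 70% EtOH at 4 °C for 2 h, washed again and stained with DAPI. Flow cytometry read at 450/50 nm, and G1, S and G2 fractions were gated. Triplicate; mean + std. err.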

[3] = system: Caspase 3/7 in MDA-MB-231 VIM RFP cells; experiment: Caspase-Glo 3/7 luminescence assay; format: cell-based, human; details: complex 20 μM and/or BBC 50 μM, 24 h
Procedure, shortened: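 Cells were seeded at 1.5 × 10^4 cells/well and treated for 24 h with 20 μM complex and/or 50 μM BBC. Caspase-Glo 3/7 reagent was added and luminescence read. Mean ± SE, n = 3.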

[4] = system: p-MLKL in MDA-MB-231 VIM RFP cells; experiment: Western blot analysis of p-MLKL; format: cell-based, human; details: complex 20 μM and/or BBC 50 μM, 24 h; relative to GAPDH
Procedure, shortened: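 Cells were plated at 1 × 10^6 cells/mL in 6-well plates and treated 24 h with 20 μM complex and/or 50 μM BBC. RIPA lysates were BCA-normalised, and equal protein was run on 10% SDS-PAGE (100 V, 2 h) and transferred to nitrocellulose (60 V, 90 min). After TBS blocking for 30 min, p-MLKL and GAPDH primaries were applied overnight at 4 °C, then Alexa Fluor Plus 488 secondary for 1 h at RT. Band densitometry was expressed relative to GAPDH.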

[5] = system: breast cancer MCF-7 cells; details: single agent; cited from earlier work
[6] = system: human cervical cancer HeLa cells; details: cited from earlier work
BT549 cells = details: 48 h of treatment; cited from earlier work
MDA-MB-231 cells = details: 48 h of treatment; cited from earlier work
[7] = system: non-cancer human prostate epithelial cells; details: berberine 10–100 μM; cited from earlier work
pregnant rats = details: high dose (500–600 times more than human dosage); cited from earlier work
[8] = system: prostate cancer PC3 cells; details: cited from earlier work

For `COc1ccc2cc3[n+](cc2c1OC)CCc1cc2c(cc1-3)OCO2` [Berberine chloride (BBC), berberine chloride], the IC50 (MDA-MB-231 VIM RFP cells [1]; Homo sapiens, MDA-MB-231, 24 h) was 48.3 ± 2.4 µM, the IC50 (MDA-MB-231 VIM RFP cells [1]; Homo sapiens, MDA-MB-231, 48 h) was 31.8 ± 2.6 µM and the IC50 (MDA-MB-231 VIM RFP cells [1]; Homo sapiens, MDA-MB-231, 72 h) was 25.6 ± 1.9 µM. The IC50 (MCF-10A cells; Homo sapiens, MCF-10A, 24 h) was greater than 100 µM, the IC50 (MCF-10A cells; Homo sapiens, MCF-10A, 48 h) was greater than 100 µM and the IC50 (MCF-10A cells; Homo sapiens, MCF-10A, 72 h) was 92.3 ± 1.4 µM. The “Fraction of cells in G2 phase” value (MDA-MB-231 VIM RFP cells [2]) was 33.8%, the “Caspase 3/7 activity (luminescence)” value [3] was “activation in caspase 3/7” and the “p-MLKL level, western blot” value [4] was “low level of p-MLKL”.
`N.N.[Cl][Pt][Cl]` [Cisplatin] showed an IC50 (MDA-MB-231 VIM RFP cells [1]; 24 h incubation, CCK-8) of 28.1 ± 2.4 µM, an IC50 (MDA-MB-231 VIM RFP cells [1]; 48 h incubation, CCK-8) of 24.7 ± 2.6 µM and an IC50 (MDA-MB-231 VIM RFP cells [1]; 72 h incubation, CCK-8) of 22.2 ± 1.8 µM. For the same compound, the IC50 (MCF-10A cells; 24 h incubation, CCK-8) was 41.2 ± 1.9 µM, the IC50 (MCF-10A cells; 48 h incubation, CCK-8) was 34.2 ± 2.7 µM and the IC50 [5] was 49.5 ± 1.62 µM.
In the case of `COc1ccc2cc3[n+](cc2c1OC)CCc1cc2c(cc1-3)OCO2` [berberine], the IC50 [5] is given as 52.2 ± 1.59 µM, the “Enhancement of toxicity of berberine when combined with cisplatin” value ([6]; berberine 50 μg/mL combined with 5 μM of cisplatin) is given as “around 54%” and the Cytotoxic effect ([6]; dose of 50 μg/mL) is given as “significant cytotoxic effect”. The IC50 (BT549 cells) was 16.575 ± 1.219 µg/mL, the IC50 (MDA-MB-231 cells) was 18.525 ± 6.139 µg/mL and the Cytotoxic effect [7] was “did not show a significant cytotoxic effect”. For the same compound, the Reproductive toxicity (pregnant rats) was “no significant reproductive toxicity”, the Cell cycle arrest ([8]; 10 μM) was “induced G0/G1 cell cycle arrest” and the Cell cycle arrest ([8]; 50 μM) was “inhibited the cell cycle at G2/M phase”.
